A selection: hits, their analogues and other compounds. The true share with any hit is near 6.5%.
Ecoli WT expand = growth inhibitors of wild-type E. coli, primary screen, strain BW25113, expanded library, OD600. growth inhibition, % at 100 µM. hit rate 0.15% among 98,000. AID 710, 2007. OD600 absorbance;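 active = growth inhibition above about 50% at one test dose, limit read from the data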;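 note: growth measured after 20 h incubation at 37 °C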
tolC growth inh = growth inhibitors of E. coli tolC mutant, primary screen, strain BW25113 ΔtolC::kan, 384-well | OD615 | growth inhibition, % at 10 µM (by protocol) | hit rate 2.2% among 65,000;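 active = growth inhibition at or above a cutoff equal to the mean over every tested compound plus 3 SD, cut at about 60% in these data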;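 note: growth measured after 20 h incubation at 37 °C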
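Signal: optical density read at 615 nm; Assay system: E. coli ΔtolC::kan strain BW25113; Times: 20 h incubation with compound, 37 °C; Dosing: 10 µM final, single dose.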
PostGolgi ctrl = growth inhibition of yeast control strain, primary screen, counter-screen for post-Golgi transport modulator project; efflux-deficient yeast background strain, growth absorbance A615, 16 h; inhibition, % at 10 µM; hit rate 5% among 98,000
Pyk2 oligo antag = antagonists of Pyk2 self-association, primary screen, Q293 cells, FERM NanoBiT luminescence, HTS; hits give low values; z-score (the deposit names both 25 µM and 10 µM); hit rate 0.83% among 99,000; AID 1347419, 2020;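 active = Z-score of -3 or lower, scaled per plate to the spread of control and sample wells; inactive = z-score above -3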;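 note: negative z-score means lost luminescence so less FERM oligomerization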
Target sequence (Q14289 whole entry, looked up): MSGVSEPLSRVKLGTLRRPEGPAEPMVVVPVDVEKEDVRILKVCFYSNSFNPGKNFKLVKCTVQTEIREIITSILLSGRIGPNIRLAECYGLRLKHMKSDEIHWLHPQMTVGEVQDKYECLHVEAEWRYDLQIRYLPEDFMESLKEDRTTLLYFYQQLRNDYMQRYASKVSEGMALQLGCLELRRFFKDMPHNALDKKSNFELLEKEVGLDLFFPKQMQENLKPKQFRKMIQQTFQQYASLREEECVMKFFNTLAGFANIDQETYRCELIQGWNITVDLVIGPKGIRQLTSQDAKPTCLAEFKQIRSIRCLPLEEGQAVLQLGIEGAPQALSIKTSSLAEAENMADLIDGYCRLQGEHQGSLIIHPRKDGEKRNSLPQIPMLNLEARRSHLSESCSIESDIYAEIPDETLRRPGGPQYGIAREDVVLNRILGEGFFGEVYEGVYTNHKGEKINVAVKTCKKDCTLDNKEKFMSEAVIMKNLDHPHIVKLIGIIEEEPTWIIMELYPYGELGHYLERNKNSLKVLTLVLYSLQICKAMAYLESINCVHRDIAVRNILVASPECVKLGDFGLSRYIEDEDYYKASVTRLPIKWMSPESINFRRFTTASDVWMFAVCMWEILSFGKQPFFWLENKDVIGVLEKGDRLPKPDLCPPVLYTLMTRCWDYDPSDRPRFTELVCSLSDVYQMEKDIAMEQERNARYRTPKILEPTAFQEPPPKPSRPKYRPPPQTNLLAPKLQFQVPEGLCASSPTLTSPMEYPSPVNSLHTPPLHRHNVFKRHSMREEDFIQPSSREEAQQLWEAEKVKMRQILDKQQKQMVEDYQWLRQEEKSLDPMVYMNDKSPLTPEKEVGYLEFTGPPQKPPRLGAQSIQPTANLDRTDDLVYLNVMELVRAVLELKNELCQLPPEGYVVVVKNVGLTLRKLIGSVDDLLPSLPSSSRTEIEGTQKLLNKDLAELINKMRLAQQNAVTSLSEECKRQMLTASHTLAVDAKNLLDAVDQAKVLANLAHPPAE
Calb biofilm kill = clotrimazole potentiators killing Candida biofilms, primary screen, with clotrimazole, Alamar Blue. C. albicans biofilm + clotrimazole. inhibition, % at 6 µM. hit rate 0.14% among 85,000. AID 834, 2007;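 active = inhibition above 20%; inactive = inhibition below 20%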;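 note: preformed 24 hr biofilms exposed to compound for 48 hr; 0% = biofilm without compound and 100% = blank killed by clotrimazole plus chlorhexidine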
PostGolgi yeast = phenotypic screen on post-Golgi transport, primary screen; inhibition, % at 10 µM; hit rate 0.9% among 98,000; post-Golgi transport phenotypic cell assay; AID 739, 2007;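 note: yeast cells grown in 1536-well plates; yeast grown about 18 h at 30C before absorbance read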
* marks the source's active call; other numbers are inactive results; / = not tested or not shown. Cut-off read from the data, not from the text of the source, unless noted: active = inhibition above about 30%; inactive = the rest.

SMILES | Ecoli WT expand | tolC growth inh | PostGolgi ctrl | Pyk2 oligo antag | Calb biofilm kill | PostGolgi yeast
O=S(=O)(Nc1ccccc1)c1ccc(Oc2ncc(C(F)(F)F)cc2Cl)cc1 | -2.0 | / | 58.8* | -0.61 | / | 11.6
COc1ccccc1-c1noc(CCC(=O)Nc2cccc(C(F)(F)F)c2)n1 | -8.0 | 64.9* | 12.1 | -1.74 | 1.3 | -2.1
COc1ccc(C(=O)CSc2nnc(-c3ccccn3)n2Cc2ccco2)cc1 | -4.0 | 18.2 | 35.4* | 0.5 | -0.7 | 2.1
CN(CC(=O)Nc1ccc(C#N)cc1)Cc1ccc(Cl)c(Cl)c1 | -1.0 | / | 33.5* | 1.54 | 5.8 | 4.2
Cc1cc(C)nc(-n2nc(C)cc2NC(=O)c2cccc(S(=O)(=O)N3CCOCC3)c2)n1 | -22.0 | / | 11.2 | -0.55 | / | 1.7
COC(=O)c1sc2ccccc2c1-n1cccc1C(=O)C(=O)Nc1ccc(Cl)cc1 | 1.0 | / | -0.5 | -0.83 | / | 26.7
Cc1csc(N(C(=O)c2cccc(S(=O)(=O)N3CCCC3)c2)c2ccccc2)n1 | -5.0 | / | 8.6 | -0.24 | 4.0 | -8.3
COC(=O)c1ccc(N2CCCCC2)c(NS(=O)(=O)c2ccc(C)cc2)c1 | -18.0 | / | 30.1* | -1.55 | 0.6 | 17.4
O=S(=O)(NC1CCc2ccccc21)c1ccc(S(=O)(=O)N2CCCC2)cc1 (stereo not drawn) | -6.0 | 8.0 | 17.8 | -0.26 | 5.4 | 7.4
O=C(c1ccc(F)cc1)N1CCN(c2ccc([N+](=O)[O-])c(N3CCCCC3)c2)CC1 | -7.0 | / | 12.9 | -0.91 | / | -6.9
Cc1cc(C)n2c(Nc3ccc4c(c3)OCCO4)c(-c3ccccc3)nc2n1 | -5.0 | / | 44.1* | 0.43 | 1.2 | 9.6
O=C1[O][Bi][O]c2ccccc21 | / | / | / | / | 9.4 | /
COc1ccc(S(=O)(=O)Nc2ccc(S(=O)(=O)N3CCOCC3)cc2)cc1C | 1.0 | 21.1 | 36.2* | -2.08 | 2.3 | -2.8
CC(C)C(c1nnnn1C1CCCC1)N1c2ccccc2CC1C (stereo not drawn) | 5.0 | 73.9* | -6.4 | 0 | 1.4 | 2.2
O=C(Nc1ccccc1)N(CCCN1CCOCC1)Cc1ccccc1F | 0.0 | -7.5 | 6.2 | 0.29 | 4.1 | 3.5
COc1ccc(Cl)cc1S(=O)(=O)N1CCN(C(=O)COc2ccccc2)CC1 | 6.0 | -0.7 | 20.4 | 0.06 | / | -11.6
Cc1ccc(C(=O)C(OC(=O)CNC(=O)c2ccc(Cl)cc2)c2ccccc2)cc1 (stereo not drawn) | -12.0 | / | -4.7 | -0.63 | / | 0.0
CCN(CC)S(=O)(=O)c1cc(C(=O)n2cccn2)c(Cl)cc1Cl | 2.0 | -7.3 | 6.5 | 0.58 | 6.8 | -1.6
C=CCc1c(C)nc(SC)nc1Nc1ccc(C(=O)O)cc1 | 1.0 | 10.2 | 8.5 | -0.51 | 2.5 | 23.2
CCOc1cc2c(cc1C(C)(C)C)NC(=O)CS2 | 1.0 | 9.0 | 34.6* | -0.35 | 6.3 | 2.4
O=c1cc(O)nc(SCc2ccccc2)n1-c1ccc(F)cc1 | 16.0 | / | -0.3 | -0.52 | / | 9.9
S=c1[nH]ncn1/N=C/c1ccccc1 | -5.0 | -23.2 | -7.2 | -0.09 | -1.8 | 7.4
O=C(CCCCn1c(=O)[nH]c2ccccc2c1=O)NCCC1=CCCCC1 | -1.0 | 4.8 | 0.9 | 0.97 | 1.9 | -2.0
COC(=O)c1ccccc1NC(=O)c1cccc(NC(=O)CSCc2ccccc2)c1C | 1.0 | / | 17.5 | 0.09 | / | -3.6
CC(C)C1Cc2[nH]c(=O)c(C(=O)O)cc2CO1 (stereo not drawn) | -3.0 | -8.1 | 5.7 | 0.22 | 8.6 | 6.2
SMILES | Ecoli WT expand | tolC growth inh | PostGolgi ctrl | Pyk2 oligo antag | Calb biofilm kill | PostGolgi yeast
C=CCN(c1ccc(C(=O)N2CCCC2)cc1)S(C)(=O)=O | -1.0 | -7.4 | 38.7* | 1.7 | 3.6 | 5.2
O=C(NC(=S)NNC(=O)c1cccs1)c1ccco1 | 67.0* | / | -2.4 | -0.15 | / | -15.5
COC(=O)c1sc(N2C(=O)C(O)=C(C(=O)c3ccc(C)o3)C2c2ccc(F)cc2)nc1C (stereo not drawn) | -8.0 | 65.0* | 14.7 | -1.23 | 3.6 | -4.1
COc1cc(/C=N/NC(=O)CCc2c(C)n[nH]c2C)cc(OC)c1OC | -7.0 | / | 8.2 | 0.08 | -1.5 | 2.9
O=C(O)Cn1c(SCCOc2ccccc2F)nc2ccccc21 | 2.0 | -16.8 | -0.6 | 1.58 | / | 31.2*
CCOC(=O)COc1ccccc1C1Nc2ccccc2C(=O)N1c1cccc(Cl)c1 (stereo not drawn) | -8.0 | / | 12.9 | -0.49 | / | 44.2*
COc1nc(NC23CC4CC(CC(C4)C2)C3)nc(OC)n1 | 11.0 | 48.0 | 33.5* | -0.81 | / | -1.0

Compound activity as filed in PubChem BioAssay.
